pIC50: −log10 of the molar value.
Columns and labels:
[1] = target: Epidermal growth factor receptor (Homo sapiens, UniProt P00533); experiment: Inhibition of EGFR (unknown origin) using poly (Glu, Tyr) 4:1 after 30 mins by HTRF assay
Procedure, shortened: (§1)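 HTRF assay using purified tyrosine kinase proteins in 50 mM HEPES pH 7.0 with DTT, MgCl2, MnCl2 and 0.1% NaN3. The substrate was poly(Glu,Tyr) 4:1 at 20 µg/mL, and ATP was added as a 10 mM solution. Compounds were diluted in 1% DMSO. Reactions ran 30 min at 25 °C and were stopped with Streptavidin-XL665 and Tk antibody cryptate.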

[2] = system: U-87 MG; experiment: Ratio of foretinib IC50 to compound IC50 for human U87MG cells after 72 hrs by MTT assay; type: functional, U-87MG ATCC
[3] = target: Vascular endothelial growth factor receptor 2 (Homo sapiens, UniProt P35968); experiment: Inhibition of VEGFR2 (unknown origin) using poly (Glu, Tyr) 4:1 after 30 mins by HTRF assay; procedure, shortened: as §1
[4] = Cytotoxicity against human H460 cells after 72 hrs by MTT assay; details: NCI-H460, 72 h
[5] = system: HT-29; experiment: Cytotoxicity against human HT-29 cells after 72 hrs by MTT assay; details: HT-29, 72 h
[6] = system: A549; experiment: Ratio of foretinib IC50 to compound IC50 for human A549 cells after 72 hrs by MTT assay; type: functional
[7] = target: Hepatocyte growth factor receptor (Homo sapiens, UniProt P08581); experiment: Inhibition of c-Met (unknown origin) using poly (Glu, Tyr) 4:1 after 30 mins by HTRF assay
[8] = target: Platelet-derived growth factor receptor beta (Homo sapiens, UniProt P09619); experiment: Inhibition of PDGFRbeta (unknown origin) using poly (Glu, Tyr) 4:1 after 30 mins by HTRF assay; procedure, shortened: as §1
[9] = target: T1, Receptor-type tyrosine-protein kinase FLT3 (Homo sapiens, UniProt P36888); experiment: Inhibition of Flt-3 (unknown origin) using poly (Glu, Tyr) 4:1 after 30 mins by HTRF assay; procedure, shortened: as §1
T1 sequence (P36888 whole entry): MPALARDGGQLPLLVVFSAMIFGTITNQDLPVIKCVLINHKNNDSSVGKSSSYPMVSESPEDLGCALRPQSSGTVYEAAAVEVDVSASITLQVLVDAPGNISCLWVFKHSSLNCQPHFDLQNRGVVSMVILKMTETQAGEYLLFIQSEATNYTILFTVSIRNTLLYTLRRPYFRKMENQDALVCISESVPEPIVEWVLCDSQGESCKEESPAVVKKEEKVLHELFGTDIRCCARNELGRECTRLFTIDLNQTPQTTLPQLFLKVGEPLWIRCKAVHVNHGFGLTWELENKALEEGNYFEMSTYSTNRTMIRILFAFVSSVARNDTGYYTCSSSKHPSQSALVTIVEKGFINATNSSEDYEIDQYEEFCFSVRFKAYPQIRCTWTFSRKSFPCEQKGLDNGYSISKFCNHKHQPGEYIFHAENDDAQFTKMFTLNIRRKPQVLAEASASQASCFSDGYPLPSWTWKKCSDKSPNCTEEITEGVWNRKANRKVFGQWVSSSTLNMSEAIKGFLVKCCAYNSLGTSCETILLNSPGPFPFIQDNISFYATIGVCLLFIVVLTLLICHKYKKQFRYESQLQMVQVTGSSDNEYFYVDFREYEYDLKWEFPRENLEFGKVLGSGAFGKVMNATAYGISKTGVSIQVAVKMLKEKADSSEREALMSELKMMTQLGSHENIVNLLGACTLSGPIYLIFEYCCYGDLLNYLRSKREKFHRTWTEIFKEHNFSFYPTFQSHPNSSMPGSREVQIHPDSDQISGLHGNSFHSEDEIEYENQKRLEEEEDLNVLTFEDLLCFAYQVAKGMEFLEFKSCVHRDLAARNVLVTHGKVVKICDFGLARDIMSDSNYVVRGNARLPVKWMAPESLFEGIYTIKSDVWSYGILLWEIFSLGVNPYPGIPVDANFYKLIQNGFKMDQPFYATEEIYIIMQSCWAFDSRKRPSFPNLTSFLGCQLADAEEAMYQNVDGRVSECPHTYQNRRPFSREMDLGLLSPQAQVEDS

[10] = Cytotoxicity against human U87MG cells after 72 hrs by MTT assay; type: functional, cell-based, U-87MG ATCC; details: U-87 MG
Procedure, shortened: (§2)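 Cells were grown in MEM with 10% FBS and seeded at about 4×10^3 cells per well, then held 24 h at 37 °C in 5% CO2. Compounds were added and the cells cultured 72 h. MTT was added to 5 µg/mL final for 4 h at 37 °C, and the formazan was dissolved in DMSO. IC50 is the mean of three determinations.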

[11] = Ratio of foretinib IC50 to compound IC50 for human H460 cells after 72 hrs by MTT assay; type: functional
[12] = system: HT-29; experiment: Ratio of foretinib IC50 to compound IC50 for human HT-29 cells after 72 hrs by MTT assay; type: functional
[13] = Cytotoxicity against human MKN45 cells after 72 hrs by MTT assay; details: MKN-45, 72 h
[14] = target: Mast/stem cell growth factor receptor Kit (Homo sapiens, UniProt P10721); experiment: Inhibition of c-Kit (unknown origin) using poly (Glu, Tyr) 4:1 after 30 mins by HTRF assay; procedure, shortened: as §1
[15] = system: A549; experiment: Cytotoxicity against human A549 cells after 72 hrs by MTT assay; type: functional, cell-based; details: A549, 72 h; procedure, shortened: as §2

COc1cc2c(Oc3ccc(N/C=C4\C(=O)NC(=O)N(c5ccc(C)cc5)C4=O)cc3F)ccnc2cc1OCCCN1CCCC1
pIC50 [1]: < 4.00 | Ratio IC50 [2]: 1.7 | pIC50 [3]: 6.42 | pIC50 [4]: 7.29 | pIC50 [5]: 6.89 | Ratio IC50 [6]: 1.8 | pIC50 [7]: 8.94 | pIC50 [8]: 6.28 | pIC50 [9]: 6.30 | pIC50 [10]: 6.19 | Ratio IC50 [11]: 3.7 | Ratio IC50 [12]: 1.2 | pIC50 [13]: 7.24 | pIC50 [14]: 6.19 | pIC50 [15]: 7.14

COc1cc2c(Oc3ccc(N/C=C4\C(=O)NC(=O)N(c5ccc(F)c(Cl)c5)C4=O)cc3F)ccnc2cc1OCCCN1CCCCC1
pIC50 [4]: 7.10 | pIC50 [5]: 6.70 | pIC50 [7]: 8.50 | pIC50 [10]: 6.00 | pIC50 [13]: 7.40 | pIC50 [15]: 6.74

COc1cc(N2C(=O)NC(=O)/C(=C\Nc3ccc(Oc4ccnc5cc(OCCCN6CCC(C)CC6)c(OC)cc45)c(F)c3)C2=O)c(OC)cc1Cl
pIC50 [4]: 6.24 | pIC50 [5]: 6.20 | pIC50 [7]: 7.72 | pIC50 [10]: 5.47 | pIC50 [13]: 6.34 | pIC50 [15]: 6.19

COc1cc2c(Oc3ccc(N/C=C4\C(=O)NC(=O)N(c5ccc(C)cc5)C4=O)cc3F)ccnc2cc1OCCCN1CCC(C)CC1
pIC50 [4]: 7.23 | pIC50 [5]: 6.85 | pIC50 [7]: 8.79 | pIC50 [10]: 6.04 | pIC50 [13]: 7.25 | pIC50 [15]: 6.00

COc1cc2c(Oc3ccc(N/C=C4\C(=O)NC(=O)N(c5ccccc5)C4=O)cc3F)ccnc2cc1OCCCN1CCC(C)CC1
pIC50 [4]: 6.77 | pIC50 [5]: 6.55 | pIC50 [7]: 8.42 | pIC50 [10]: 5.85 | pIC50 [13]: 7.34 | pIC50 [15]: 6.41

COc1cc2c(Oc3ccc(N/C=C4\C(=O)NC(=O)N(c5ccc(C)cc5)C4=O)cc3F)ccnc2cc1OCCCN1CCOCC1
pIC50 [4]: 7.21 | pIC50 [5]: 6.74 | pIC50 [7]: 8.67 | pIC50 [10]: 5.07 | pIC50 [13]: 6.68 | pIC50 [15]: 6.96

COc1cc2c(Oc3ccc(N/C=C4\C(=O)NC(=O)N(c5ccc(F)c(Cl)c5)C4=O)cc3F)ccnc2cc1OCCCN1CCN(C)CC1
pIC50 [4]: 7.12 | pIC50 [5]: 6.82 | pIC50 [7]: 8.50 | pIC50 [10]: 6.12 | pIC50 [13]: 7.18 | pIC50 [15]: 6.51

COc1cc2c(Oc3ccc(N/C=C4\C(=O)NC(=O)N(c5c(C)cccc5C)C4=O)cc3F)ccnc2cc1OCCCN1CCCCC1
pIC50 [4]: 6.80 | pIC50 [5]: 6.70 | pIC50 [7]: 8.43 | pIC50 [10]: 5.92 | pIC50 [13]: 6.31 | pIC50 [15]: 6.51

COc1cc2c(Oc3ccc(N/C=C4\C(=O)NC(=O)N(c5ccc(F)c(Cl)c5)C4=O)cc3F)ccnc2cc1OCCCN1CCOCC1
pIC50 [4]: 6.92 | pIC50 [5]: 6.55 | pIC50 [7]: 8.29 | pIC50 [10]: 6.24 | pIC50 [13]: 6.96 | pIC50 [15]: 6.57
